Test results from ChEMBL document CHEMBL1142431, “Benzodioxoles: novel cannabinoid-1 receptor inverse agonists for the treatment of obesity” (J Med Chem, 2008).
Converted amounts (≈) assume the structure as drawn. The source made the active and inactive calls. No cut-off for these calls is given here.

What was measured:
Rattus norvegicus [1] = test: Reduction in progression of body weight in diet-induced obesity Sprague-Dawley rat model at 10 mg/kg, po for 16 days; type: functional, organism-based; set-up: dose 10 mg/kg
Procedure, shortened: (§1)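 Obese Sprague-Dawley rats (HFD 10 weeks from 3 weeks old, selected as >2 SD above chow controls), n = 9 per group, gavage-adapted 3 days, then dosed daily by gavage at 5:00 p.m. for 16 days in water with 7.5% gelatine and 0.62% NaCl, 2 mL/kg; body weight and food intake recorded daily.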

[2] = Selectivity for human CB1 receptor over P2Y receptor
[3] = Selectivity for human CB1 receptor over kainate receptor
[4] = Selectivity for human CB1 receptor over NMDA receptor
Mus musculus = test: Reversal of CP-55940-induced hypothermia in NMRI mouse assessed as rectal temperature at 30 mg/kg, ip; type: functional; settings: route intraperitoneal, read-out: ID50 (the source's name)
Procedure, shortened: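 Mice housed eight per group, eight per dose, habituated at least 2 h. Test compound in 0.3% Tween 80 (10 mL/kg) given 90 min before CP 55940 (0.3 mg/kg iv, same vehicle). Body temperature read 20 min before compound, just before CP 55940, and 20 min after it.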

Homo sapiens [5] = species on record: Homo sapiens; test: Selectivity for human CB1 receptor over human adrenergic beta-1 receptor
Homo sapiens [6] = species on record: Homo sapiens; test: Selectivity for human CB1 receptor over human ETB receptor
Homo sapiens [7] = species on record: Homo sapiens; test: Selectivity for human CB1 receptor over human NK2 receptor
[8] = Solubility in fasted state stimulated intestinal fluid at pH 6.5; type: physicochemical; settings: fasted state simulated intestinal fluid
[9] = Selectivity for human CB1 receptor over sodium channel
[10] = Selectivity for human CB1 receptor over PCP receptor
Homo sapiens [11] = species on record: Homo sapiens; test: Selectivity for human CB1 receptor over human CCK1 receptor
Homo sapiens [12] = species on record: Homo sapiens; test: Selectivity for human CB1 receptor over human adenosine A2A receptor
Homo sapiens [13] = species on record: Homo sapiens; test: Selectivity for human CB1 receptor over human ORL1 receptor
Homo sapiens [14] = species on record: Homo sapiens; test: Selectivity for human CB1 receptor over human vanilloid V1a receptor
Rattus norvegicus [15] = test: Reduction in progression of body weight in diet-induced obesity Sprague-Dawley rat model at 3 mg/kg, po for 16 days; type: functional, organism-based; set-up: dose 3 mg/kg; procedure, shortened: as §1
[16] = Selectivity for human CB1 receptor over Kv channel
[17] = Permeability from apical to basolateral side of human Caco-2 cell membrane; type: ADME, cell-based; settings: read-out: permeability
[18] = Selectivity for human CB1 receptor over L type calcium channel at verapamil site
[19] = Selectivity for human CB1 receptor over TRH receptor
Homo sapiens [20] = species on record: Homo sapiens; test: Selectivity for human CB1 receptor over human dopamine D3 receptor
[21] = Partition coefficient, log D at pH 6.5; type: physicochemical; settings: octanol/water
[22] = Selectivity for human CB1 receptor over chloride channel
[23] = Selectivity for human CB1 receptor over muscarinic receptor
[24] = Selectivity for human CB1 receptor over AMPA receptor
[25] = Selectivity for human CB1 receptor over SK1 calcium channel
Homo sapiens [26] = species on record: Homo sapiens; test: Selectivity for human CB1 receptor over human estrogen receptor
Homo sapiens [27] = species on record: Homo sapiens; test: Selectivity for human CB1 receptor over human NK3 receptor
Homo sapiens [28] = species on record: Homo sapiens; test: Selectivity for human CB1 receptor over human ETA receptor
[29] = Selectivity for human CB1 receptor over CRF1 receptor
Homo sapiens [30] = species on record: Homo sapiens; test: Selectivity for human CB1 receptor over human bradykinin B2 receptor
[31] = Selectivity for human CB1 receptor over 5HTT
[32] = Selectivity for human CB1 receptor over GABA transporter
[33] = Selectivity for human CB1 receptor over histamine H1 receptor
Homo sapiens [34] = species on record: Homo sapiens; test: Selectivity for human CB1 receptor over human LTD4 receptor
[35] = Selectivity for human CB1 receptor over L type calcium channel at DHP site
[36] = Solubility in fed state stimulated intestinal fluid at pH 6.6; type: physicochemical; settings: fed state simulated intestinal fluid
Procedure, shortened: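 Excess compound (about 1-2 mg) was placed in about […] of 50 mM fed-state simulated intestinal fluid at room temperature. Final pH was measured the next day, then samples were filtered and quantified by HPLC against a five-dilution calibration.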

Homo sapiens [37] = species on record: Homo sapiens; test: Selectivity for human CB1 receptor over human CCK2 receptor
Homo sapiens [38] = species on record: Homo sapiens; test: Selectivity for human CB1 receptor over human adenosine A3 receptor
[39] = Selectivity for human CB1 receptor over DAT
[40] = Selectivity for human CB1 receptor over adrenergic alpha-1 receptor
[41] = Selectivity for human CB1 receptor over histamine H2 receptor
[42] = Selectivity for human CB1 receptor over BZD receptor
Homo sapiens [43] = species on record: Homo sapiens; test: (§2) Selectivity for human CB1 receptor over human CB2 receptor
[44] = Selectivity for human CB1 receptor over K ATP channel
Homo sapiens [45] = species on record: Homo sapiens; test: Selectivity for human CB1 receptor over human glucocorticoid receptor
[46] = Aqueous solubility at pH 6.5 by lyophilisation solubility assay; type: physicochemical
Procedure, shortened: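 Duplicate samples from 10 mM DMSO stock; DMSO evaporated 1 h, residue taken up in 50 mM phosphate buffer pH 6.5, stirred 1 h, shaken 2 h, left overnight. Filtrate and 1/10 dilution read by direct UV or HPLC-UV against four-point calibration; range for MW 500 0-666 µg/mL; >80% dissolved reported as greater-than.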

[47] = Selectivity for human CB1 receptor over neuronal N receptor
Homo sapiens [48] = species on record: Homo sapiens; test: Selectivity for human CB1 receptor over human adrenergic beta2 receptor
[49] = Selectivity for human CB1 receptor over central imidazoline I2 receptor
Homo sapiens [50] = species on record: Homo sapiens; test: Selectivity for human CB1 receptor over human dopamine D1 receptor
[51] = Selectivity for human CB1 receptor over L type calcium channel at diltiazem site
[52] = Selectivity for human CB1 receptor over P2X receptor
Cannabinoid receptor 1 = Cannabinoid receptor 1 (Homo sapiens, UniProt P21554); test: Activity at human CB1R expressed in HEK293 cells assessed as intracellular cAMP level; type: functional, cell-based
Liver microsomes = test: Clearance in rat liver microsomes; type: ADME, Microsome; settings: microsomes
Procedure, shortened: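 Test compound at 2 µM incubated with liver microsomes (0.5 mg protein/mL) in 50 mM potassium phosphate pH 7.4 at 37 °C. Reaction started with an NADPH-generating system (glucose-6-phosphate 3.2 mM, NADP 2.6 mM, MgCl2 6.5 mM). Six samples over 30 min, quenched in methanol with internal standard, then LC-MS/MS for substrate depletion. CLint taken from the first-order decay, normalized to protein.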

[53] = Selectivity for human CB1 receptor over androgen receptor
Homo sapiens [54] = species on record: Homo sapiens; test: as §2; remark: listed apart in the source
[55] = Selectivity for human CB1 receptor over opiate receptor
Homo sapiens [56] = species on record: Homo sapiens; test: Selectivity for human CB1 receptor over human MC4 receptor
Homo sapiens [57] = species on record: Homo sapiens; test: Selectivity for human CB1 receptor over human dopamine D2S receptor
[58] = Selectivity for human CB1 receptor over choline transporter
Rattus norvegicus [59] = test: Reduction in progression of body weight in diet-induced obesity Sprague-Dawley rat model at 1 mg/kg, po for 16 days; type: functional, organism-based; set-up: dose 1 mg/kg; procedure, shortened: as §1
Homo sapiens [60] = species on record: Homo sapiens; test: Selectivity for human CB1 receptor over human progesterone receptor

Sequence of Cannabinoid receptor 1 (P21554 whole entry): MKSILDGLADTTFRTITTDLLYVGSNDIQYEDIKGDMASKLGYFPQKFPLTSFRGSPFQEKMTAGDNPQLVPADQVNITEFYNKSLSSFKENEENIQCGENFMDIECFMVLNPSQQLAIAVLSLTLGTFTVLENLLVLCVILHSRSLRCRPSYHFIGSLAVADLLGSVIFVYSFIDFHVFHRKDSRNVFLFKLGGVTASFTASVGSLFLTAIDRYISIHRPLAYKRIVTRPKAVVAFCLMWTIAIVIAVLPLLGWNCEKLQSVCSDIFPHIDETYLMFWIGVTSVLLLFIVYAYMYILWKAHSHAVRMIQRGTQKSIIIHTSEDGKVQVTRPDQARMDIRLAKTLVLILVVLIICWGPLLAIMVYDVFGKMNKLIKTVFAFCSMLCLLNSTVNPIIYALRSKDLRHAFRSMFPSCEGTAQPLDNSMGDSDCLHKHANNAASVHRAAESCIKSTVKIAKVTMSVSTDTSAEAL

## O=C(c1cc2c(cc1F)O[C@](c1ccc(F)cc1)(c1ccc(Cl)cc1Cl)O2)N1CCOCC1
Rattus norvegicus [1]
  Activity: Active
[2]
  Selectivity ratio: 300
[3]
  Selectivity ratio: 300
[4]
  Selectivity ratio: 300
Mus musculus
  ED50: 4 mg/kg
Homo sapiens [5]
  Selectivity ratio: 300
Homo sapiens [6]
  Selectivity ratio: 300
Homo sapiens [7]
  Selectivity ratio: 300
[8]
  solubility: 129 µg/mL (≈ 262 µM)
[9]
  Selectivity ratio: 300
[10]
  Selectivity ratio: 300
Homo sapiens [11]
  Selectivity ratio: 300
Homo sapiens [12]
  Selectivity ratio: 300
Homo sapiens [13]
  Selectivity ratio: 300
Homo sapiens [14]
  Selectivity ratio: 300
Rattus norvegicus [15]
  Activity: Active
[16]
  Selectivity ratio: 300
[17]
  Papp A→B: 10.6 ×10⁻⁶ cm/s
[18]
  Selectivity ratio: 300
[19]
  Selectivity ratio: 300
Homo sapiens [20]
  Selectivity ratio: 300
[21]
  logD: > 4
[22]
  Selectivity ratio: 300
[23]
  Selectivity ratio: 300
[24]
  Selectivity ratio: 300
[25]
  Selectivity ratio: 300
Homo sapiens [26]
  Selectivity ratio: 300
Homo sapiens [27]
  Selectivity ratio: 300
Homo sapiens [28]
  Selectivity ratio: 300
[29]
  Selectivity ratio: 300
Homo sapiens [30]
  Selectivity ratio: 300
[31]
  Selectivity ratio: 300
[32]
  Selectivity ratio: 300
[33]
  Selectivity ratio: 300
Homo sapiens [34]
  Selectivity ratio: 300
[35]
  Selectivity ratio: 300
[36]
  solubility: 445 µg/mL (≈ 904 µM)
Homo sapiens [37]
  Selectivity ratio: 300
Homo sapiens [38]
  Selectivity ratio: 300
[39]
  Selectivity ratio: 300
[40]
  Selectivity ratio: 300
[41]
  Selectivity ratio: 300
[42]
  Selectivity ratio: 300
Homo sapiens [43]
  Selectivity ratio: > 1000
[44]
  Selectivity ratio: 300
Homo sapiens [45]
  Selectivity ratio: 300
[46]
  solubility: < 1 µg/mL
[47]
  Selectivity ratio: 300
Homo sapiens [48]
  Selectivity ratio: 300
[49]
  Selectivity ratio: 300
Homo sapiens [50]
  Selectivity ratio: 300
[51]
  Selectivity ratio: 300
[52]
  Selectivity ratio: 300
Cannabinoid receptor 1
  EC50: 8 nM
Liver microsomes
  clearance: 27 µL/min/mg
[53]
  Selectivity ratio: 300
Homo sapiens [54]
  Selectivity ratio: 1000
[55]
  Selectivity ratio: 300
Homo sapiens [56]
  Selectivity ratio: 300
Homo sapiens [57]
  Selectivity ratio: 300
[58]
  Selectivity ratio: 300
Rattus norvegicus [59]
  Activity: Active
Homo sapiens [60]
  Selectivity ratio: 300
